Measured values reported in article PMC10772668 (Clinical and Translational Science, 2023).

Legend:
RIPK1 [1] = target: T1, RIPK1 (Homo sapiens, UniProt Q13546); assay: In vitro inhibition of RIPK1 activity in iPSC‐derived microglia; format: cell-based
T1 sequence (Q13546 1-671): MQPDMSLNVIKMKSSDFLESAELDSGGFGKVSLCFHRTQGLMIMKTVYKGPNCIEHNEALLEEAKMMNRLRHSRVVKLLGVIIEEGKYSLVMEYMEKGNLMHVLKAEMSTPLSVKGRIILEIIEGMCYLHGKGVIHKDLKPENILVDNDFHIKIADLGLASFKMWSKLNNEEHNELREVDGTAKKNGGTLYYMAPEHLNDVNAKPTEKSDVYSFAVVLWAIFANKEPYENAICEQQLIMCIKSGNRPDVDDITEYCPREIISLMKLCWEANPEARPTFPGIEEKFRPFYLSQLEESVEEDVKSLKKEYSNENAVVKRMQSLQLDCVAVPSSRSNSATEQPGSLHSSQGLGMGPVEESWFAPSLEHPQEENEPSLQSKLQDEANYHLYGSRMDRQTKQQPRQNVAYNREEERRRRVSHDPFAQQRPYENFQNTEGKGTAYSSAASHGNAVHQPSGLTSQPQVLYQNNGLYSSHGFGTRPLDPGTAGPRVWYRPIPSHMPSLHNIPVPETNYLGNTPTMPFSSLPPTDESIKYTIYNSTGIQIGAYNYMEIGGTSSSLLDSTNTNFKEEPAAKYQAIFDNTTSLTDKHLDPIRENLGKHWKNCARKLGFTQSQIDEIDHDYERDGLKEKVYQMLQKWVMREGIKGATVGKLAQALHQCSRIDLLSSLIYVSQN

Plasma PK, MAD = format: in vivo, human; conditions: for half-life: T 1/2z; for Tmax: T max, median (range)
Method in brief: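 Oral capsules were given for 14 days (q.d. or b.i.d.) after an overnight fast of ≥8 h, with 2 h fasting post‑dose. Plasma was sampled predose and at 10–11 postdose times on days 1 and 14, predose on days 2, 3, 5, 7 and 11, and once on days 15–17. Quantification was by HPLC‑MS (LLOQ 1 ng/mL). AUCtau used tau 12 h (b.i.d.) or 24 h (q.d.). Accumulation was assessed by a linear model on log ratio and steady state by a nonlinear model on Ctrough.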

Safety, TEAEs, MAD = format: in vivo, human
Method in brief: (§1)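 Safety population: all participants exposed to study drug, followed from first dose to the end‑of‑study visit. Assessments covered physical and neurological exams, AEs, SAEs and AESIs (seizure, ALT ≥2×ULN, QTc ≥500 ms, pregnancy, overdose). Lab, vital‑sign and 12‑lead/Holter ECG abnormalities were also recorded. Coding used MedDRA 23.1 (part 1) or 24.0 (part 2), with severity graded 1–4 per FDA guidance. Counts were summarised per dose group, with placebo pooled.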

RIPK1 [2] = target: T1, RIPK1; assay: pS166‐RIPK1 inhibition in PBMC lysates, MAD; format: in vivo; conditions: MAD all dose groups
Method in brief: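 Blood was drawn predose on day −1 or 1, on day 7, on day 14 predose and 1, 3, 5 and 8 h postdose, and once on days 15 and 16. Subjects received 14‑day oral q.d./b.i.d. dosing or placebo. PBMCs were isolated and pS166‑RIPK1 measured in lysates. Percent change from baseline was summarised as median (Q1–Q3) per dose group and time.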

Safety, TEAEs, SAD = format: in vivo, human
Method in brief: as §1

IC50 (RIPK1 [1]): 1.6 nM
CLss/F, geometric mean (%CV) (Plasma PK, MAD; MAD 10 mg q.d., day 14): 7.08 (25.9) L/h
CLss/F, geometric mean (%CV) (Plasma PK, MAD; MAD 15 mg b.i.d., day 14): 9.16 (30.0) L/h
CLss/F, geometric mean (%CV) (Plasma PK, MAD; MAD 20 mg b.i.d., day 14): 9.27 (24.9) L/h
CLss/F, geometric mean (%CV) (Plasma PK, MAD; MAD 20 mg q.d., day 14): 9.40 (22.2) L/h
Overall accumulation, C max and AUCtau (Plasma PK, MAD; b.i.d. cohorts, day 14 vs day 1): around 1.5 fold
Cmax (Plasma PK, MAD; both, human, plasma, oral, 10 mg, C max, geometric mean (%CV), MAD 10 mg q.d., day 14): 158 ng/mL
half-life (Plasma PK, MAD; both, human, plasma, oral, 10 mg, geometric mean (%CV), MAD 10 mg q.d., day 14): 8.87 h
Tmax (Plasma PK, MAD; both, human, plasma, oral, 10 mg, MAD 10 mg q.d., day 14): 1 h
half-life (Plasma PK, MAD; both, human, plasma, oral, 15 mg, geometric mean (%CV), MAD 15 mg b.i.d., day 14): 7.21 h
Tmax (Plasma PK, MAD; both, human, plasma, oral, 15 mg, MAD 15 mg b.i.d., day 1): 1 h
Tmax (Plasma PK, MAD; both, human, plasma, oral, 15 mg, MAD 15 mg b.i.d., day 14): 1 h
half-life (Plasma PK, MAD; both, human, plasma, oral, 20 mg, geometric mean (%CV), MAD 20 mg b.i.d., day 14): 7.37 h
half-life (Plasma PK, MAD; both, human, plasma, oral, 20 mg, geometric mean (%CV), MAD 20 mg q.d., day 14): 8.53 h
Tmax (Plasma PK, MAD; both, human, plasma, oral, 20 mg, MAD 20 mg b.i.d., day 14): 1 h
Tmax (Plasma PK, MAD; both, human, plasma, oral, 20 mg, MAD 20 mg q.d., day 14): 2 h
pS166‐RIPK1 inhibition in PBMC lysates (RIPK1 [2]; 48 h post last dosing): less inhibition of RIPK1 phosphorylation
pS166‐RIPK1 inhibition in PBMC lysates (RIPK1 [2]; day 14, up to 24 h post last morning dosing): greater than 80%
Compound: CC(C)(C(=O)N1CCOc2c(C#N)cncc2C1)C(F)F [SAR443820]
Any TEAE, n (%) (Safety, TEAEs, MAD; MAD 10 mg QD (n = 8)): 4 (50.0) n (%)
Any grade ≥3 TEAE, n (%) (Safety, TEAEs, MAD; MAD 10 mg QD (n = 8)): 0 n (%)
Any treatment‐emergent AESI, n (%) (Safety, TEAEs, MAD; MAD 10 mg QD (n = 8)): 0 n (%)
Any treatment‐emergent SAE, n (%) (Safety, TEAEs, MAD; MAD 10 mg QD (n = 8)): 0 n (%)
Any TEAE, n (%) (Safety, TEAEs, MAD; MAD 15 mg BID (n = 8)): 6 (75.0) n (%)
Any grade ≥3 TEAE, n (%) (Safety, TEAEs, MAD; MAD 15 mg BID (n = 8)): 0 n (%)
Any treatment‐emergent AESI, n (%) (Safety, TEAEs, MAD; MAD 15 mg BID (n = 8)): 1 (12.5) n (%)
Any treatment‐emergent SAE, n (%) (Safety, TEAEs, MAD; MAD 15 mg BID (n = 8)): 0 n (%)
Concomitant AST increase, one participant (Safety, TEAEs, MAD; MAD 15 mg b.i.d.): 1.43 ULN
ALT increase (AESI), one participant (Safety, TEAEs, MAD; MAD 15 mg b.i.d., day 9): 2.29 ULN
ALT increase (AESI), one participant (Safety, TEAEs, MAD; MAD 15 mg b.i.d., day 15 (24 h post last dosing)): 2.71 ULN
Any TEAE, n (%) (Safety, TEAEs, MAD; MAD 20 mg BID (n = 8)): 4 (50.0) n (%)
Any grade ≥3 TEAE, n (%) (Safety, TEAEs, MAD; MAD 20 mg BID (n = 8)): 0 n (%)
Any treatment‐emergent AESI, n (%) (Safety, TEAEs, MAD; MAD 20 mg BID (n = 8)): 0 n (%)
Any treatment‐emergent SAE, n (%) (Safety, TEAEs, MAD; MAD 20 mg BID (n = 8)): 0 n (%)
Any TEAE, n (%) (Safety, TEAEs, MAD; MAD 20 mg QD (n = 8)): 3 (37.5) n (%)
Any grade ≥3 TEAE, n (%) (Safety, TEAEs, MAD; MAD 20 mg QD (n = 8)): 0 n (%)
Any treatment‐emergent AESI, n (%) (Safety, TEAEs, MAD; MAD 20 mg QD (n = 8)): 0 n (%)
Any treatment‐emergent SAE, n (%) (Safety, TEAEs, MAD; MAD 20 mg QD (n = 8)): 0 n (%)
Any TEAE, n (%) (Safety, TEAEs, SAD; SAD 10 mg (n = 6)): 2 (33.3) n (%)
Any grade ≥3 TEAE, n (%) (Safety, TEAEs, SAD; SAD 10 mg (n = 6)): 0 n (%)
Any treatment‐emergent AESI, n (%) (Safety, TEAEs, SAD; SAD 10 mg (n = 6)): 0 n (%)
Any treatment‐emergent SAE, n (%) (Safety, TEAEs, SAD; SAD 10 mg (n = 6)): 0 n (%)
Any TEAE, n (%) (Safety, TEAEs, SAD; SAD 20 mg (n = 6)): 1 (16.7) n (%)
Any grade ≥3 TEAE, n (%) (Safety, TEAEs, SAD; SAD 20 mg (n = 6)): 0 n (%)
Any treatment‐emergent AESI, n (%) (Safety, TEAEs, SAD; SAD 20 mg (n = 6)): 0 n (%)
Any treatment‐emergent SAE, n (%) (Safety, TEAEs, SAD; SAD 20 mg (n = 6)): 0 n (%)
Any TEAE, n (%) (Safety, TEAEs, SAD; SAD 30 mg (n = 6)): 3 (50.0) n (%)
